Data taken from ChEMBL document CHEMBL4837197, “A novel Hsp70 inhibitor specifically targeting the cancer-related Hsp70-Bim protein-protein interaction” (Eur J Med Chem, 2021).
The source made the active and inactive calls. The calls are words filed in the database; no cut-off is given here.

Legend:
[1] = molecular target: Apoptosis regulator Bcl-2 (Homo sapiens, UniProt P10415); test: Inhibition of FAM-Bim peptide binding to human Bcl-2 (2 to 206) measured after 30 mins by fluorescence polarization assay
How it was run: (§1)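 Fluorescence polarization competition. Serial dilutions of compound added to protein–probe mixture in buffer containing 0.02% sodium azide, incubated 30 min, then polarization read. Control values subtracted. IC50 from the competitive inhibition curve of polarization versus compound concentration.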

[2] = Inhibition of FAM-Bim peptide binding to human Hsp70 NBD (1 to 383) measured after 30 mins by fluorescence polarization assay; how it was run: as §1
BV-173 [3] = test: Competitive binding affinity to HSP70 in human BV-173 cell lysate by pull-down/Western blot analysis; format: subcellular
How it was run: (§2)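 BV173 cell lysate incubated with biotin-clickable affinity probe, with or without competitor. Probe-bound proteins pulled down on streptavidin/avidin agarose after click reaction. Beads washed with 0.1% SDS and PBS, boiled 15 min in SDS loading buffer. Hsp70, Hsc70 and Mortalin detected by Western blot.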

BV-173 [4] = test: Inhibition of Hsp70/Bim protein protein interaction in human BV-173 cells assessed as decrease in Akt expression at 3 uM by Western blot analysis; format: cell-based
How it was run: (§3)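 BV173 and KCL22 cells treated at 3 µM, with DMSO as vehicle. Lysed in RIPA with protease/phosphatase inhibitor for 30 min on ice and protein measured by BCA. 150–250 µg resolved by SDS-PAGE and blotted for AKT, pAKT, Raf-1 and pRaf-1, with β-actin loading control.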

[5] = molecular target: Heat shock cognate 71 kDa protein (Homo sapiens) (UniProt P11142); test: Competitive binding affinity to Hsc70 in human BV-173 cell lysate up to 10 uM by pull-down/Western blot analysis; format: subcellular; conditions: dose microM <=10; how it was run: as §2
KCL-22 [6] = test: Inhibition of Hsp70/Bim protein protein interaction in human KCL-22 cells assessed as decrease in Akt expression at 3 uM by Western blot analysis; format: cell-based; how it was run: as §3
BV-173 [7] = test: Inhibition of Hsp70/Bim protein protein interaction in human BV-173 cells assessed as decrease in Akt phosphorylation at 3 uM by Western blot analysis; format: cell-based; how it was run: as §3
BV-173 [8] = test: Induction of apoptosis in human BV-173 cells transfected with Bim shRNA assessed as cleaved PARP at 3 uM by Western blot analysis; format: functional, cell-based
How it was run: (§4)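 Stable non-silencing, Hsp70 or Bim shRNA BV173 clones treated at 3 µM. Lysed in RIPA with protease/phosphatase inhibitors, 150–250 µg protein resolved by SDS-PAGE, and PARP cleavage detected by immunoblot. n = 3 independent samples.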

KCL-22 [9] = test: Induction of apoptosis in human KCL-22 cells by AnnexinV-FITC/PI staining based flow cytometric analysis; format: functional, cell-based
How it was run: (§5)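 Cells treated with inhibitor for 48 h (DMSO stocks diluted in medium), washed in PBS with 1% bovine calf serum, stained with FITC–Annexin V (1:40) for 10 min in the dark at room temperature, and analysed by flow cytometry. EC50 is the concentration giving 50% apoptosis. Culture conditions: BV173 and KCL22 in RPMI 1640, HEK293 in DMEM, BaF3 in RPMI 1640 with 10 ng/ml mouse IL-3, all with 10% FBS at 37 °C, 5% CO2.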

BV-173 [10] = test: Inhibition of Hsp70/Bim protein protein interaction in human BV-173 cells assessed as decrease in Raf-1 phosphorylation at 3 uM by Western blot analysis; format: cell-based; how it was run: as §3
BV-173 [11] = test: Inhibition of Hsp70/Bim protein protein interaction in human BV-173 cell lysate at 1 to 5 uM by co-IP/Western blot analysis; format: subcellular; conditions: dose 1-5 µM
How it was run: (§6)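 BV173 cells treated at 0, 1, 3 and 5 µM. Immunoprecipitated with sepharose beads for 2 h at 4 °C. Hsp70, Bim and Bag3 probed by Western blot with β-actin as loading control.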

BV-173 [12] = test: Induction of apoptosis in human BV-173 cells transfected with Hsp70 shRNA assessed as cleaved PARP at 3 uM by Western blot analysis; format: functional, cell-based; how it was run: as §4
BV-173 [13] = test: Induction of apoptosis in human BV-173 cells transfected with Hsp70 shRNA at 3 uM by AnnexinV staining method; format: functional, cell-based
How it was run: (§7)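 Stable clones of BV173 carrying non-silencing, Hsp70 or Bim shRNA, treated at 3 µM for 48 h. Apoptosis scored by Annexin V-FITC staining and flow cytometry. n = 3 independent samples, mean ± s.e.m.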

KCL-22 [14] = test: Inhibition of Hsp70/Bim protein protein interaction in human KCL-22 cells assessed as decrease in Raf-1 phosphorylation at 3 uM by Western blot analysis; format: cell-based; how it was run: as §3
KCL-22 [15] = test: Inhibition of Hsp70/Bim protein protein interaction in human KCL-22 cells assessed as decrease in Raf-1 expression at 3 uM by Western blot analysis; format: cell-based; how it was run: as §3
KCL-22 [16] = test: Inhibition of Hsp70/Bim protein protein interaction in human KCL-22 cells assessed as decrease in Akt phosphorylation at 3 uM by Western blot analysis; format: cell-based; how it was run: as §3
BV-173 [17] = test: Induction of apoptosis in human BV-173 cells by AnnexinV-FITC/PI staining based flow cytometric analysis; format: functional, cell-based; how it was run: as §5
BV-173 [18] = test: Inhibition of Hsp70/Bim protein protein interaction in human BV-173 cells assessed as decrease in Raf-1 expression at 3 uM by Western blot analysis; format: cell-based; how it was run: as §3
BaF3 = test: Induction of apoptosis in mouse BaF3 cells by AnnexinV-FITC/PI staining based flow cytometric analysis; format: cell-based; how it was run: as §5
[19] = Binding affinity to human Hsp70 NBD (1 to 383) assessed as dissociation constant measured by isothermal titration calorimetry assay
How it was run: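 ITC: binding isotherms integrated to give enthalpy change against ligand molar ratio, fitted with a one-set-of-sites model. Kd taken from the slope of the central linear part of the fractional saturation curve. Three independent experiments.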

BV-173 [20] = test: Induction of apoptosis in human BV-173 cells transfected with Bim shRNA at 3 uM by AnnexinV staining method; format: functional, cell-based; how it was run: as §7
Homo sapiens = organism: Homo sapiens; test: Inhibition of BimBH3-stimulated human HSP70 ATPase activity
[21] = molecular target: Stress-70 protein, mitochondrial (Homo sapiens) (UniProt P38646); test: Competitive binding affinity to Mortalin in human BV-173 cell lysate up to 10 uM by pull-down/Western blot analysis; format: subcellular; conditions: dose microM <=10; how it was run: as §2
HEK293 = test: Induction of apoptosis in human HEK293 cells by AnnexinV-FITC/PI staining based flow cytometric analysis; format: cell-based; how it was run: as §5
BV-173 [22] = test: Inhibition of Hsp70/Bag3 protein protein interaction in human BV-173 cell lysate at 1 to 5 uM by co-IP/Western blot analysis; format: subcellular; conditions: dose 1-5 µM; how it was run: as §6

Chain of Apoptosis regulator Bcl-2 (P10415 whole entry): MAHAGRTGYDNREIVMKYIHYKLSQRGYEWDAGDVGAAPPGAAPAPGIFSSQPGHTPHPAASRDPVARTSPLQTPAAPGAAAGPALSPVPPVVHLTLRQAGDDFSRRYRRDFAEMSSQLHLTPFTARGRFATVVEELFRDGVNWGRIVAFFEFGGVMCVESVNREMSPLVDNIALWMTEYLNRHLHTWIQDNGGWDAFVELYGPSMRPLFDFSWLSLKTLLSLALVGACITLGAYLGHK
Chain of Heat shock cognate 71 kDa protein (Homo sapiens) (P11142 2-646 limits assumed): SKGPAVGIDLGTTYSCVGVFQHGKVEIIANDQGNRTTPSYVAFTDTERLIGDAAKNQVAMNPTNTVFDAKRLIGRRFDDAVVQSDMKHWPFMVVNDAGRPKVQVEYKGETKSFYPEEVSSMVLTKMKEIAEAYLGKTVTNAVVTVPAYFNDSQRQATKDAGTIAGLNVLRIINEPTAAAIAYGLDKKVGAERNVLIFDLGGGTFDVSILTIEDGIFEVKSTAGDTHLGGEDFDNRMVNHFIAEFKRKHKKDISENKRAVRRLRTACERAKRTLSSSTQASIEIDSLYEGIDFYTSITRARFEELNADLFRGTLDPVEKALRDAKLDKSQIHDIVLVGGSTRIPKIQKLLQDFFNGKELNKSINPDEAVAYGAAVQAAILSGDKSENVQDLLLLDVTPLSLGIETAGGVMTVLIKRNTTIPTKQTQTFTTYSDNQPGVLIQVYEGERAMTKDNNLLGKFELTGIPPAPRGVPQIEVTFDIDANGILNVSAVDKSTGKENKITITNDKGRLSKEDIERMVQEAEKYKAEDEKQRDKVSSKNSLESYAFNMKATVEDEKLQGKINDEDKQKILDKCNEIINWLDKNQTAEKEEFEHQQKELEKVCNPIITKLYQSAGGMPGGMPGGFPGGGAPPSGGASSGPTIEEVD
Chain of Stress-70 protein, mitochondrial (Homo sapiens) (P38646 whole entry): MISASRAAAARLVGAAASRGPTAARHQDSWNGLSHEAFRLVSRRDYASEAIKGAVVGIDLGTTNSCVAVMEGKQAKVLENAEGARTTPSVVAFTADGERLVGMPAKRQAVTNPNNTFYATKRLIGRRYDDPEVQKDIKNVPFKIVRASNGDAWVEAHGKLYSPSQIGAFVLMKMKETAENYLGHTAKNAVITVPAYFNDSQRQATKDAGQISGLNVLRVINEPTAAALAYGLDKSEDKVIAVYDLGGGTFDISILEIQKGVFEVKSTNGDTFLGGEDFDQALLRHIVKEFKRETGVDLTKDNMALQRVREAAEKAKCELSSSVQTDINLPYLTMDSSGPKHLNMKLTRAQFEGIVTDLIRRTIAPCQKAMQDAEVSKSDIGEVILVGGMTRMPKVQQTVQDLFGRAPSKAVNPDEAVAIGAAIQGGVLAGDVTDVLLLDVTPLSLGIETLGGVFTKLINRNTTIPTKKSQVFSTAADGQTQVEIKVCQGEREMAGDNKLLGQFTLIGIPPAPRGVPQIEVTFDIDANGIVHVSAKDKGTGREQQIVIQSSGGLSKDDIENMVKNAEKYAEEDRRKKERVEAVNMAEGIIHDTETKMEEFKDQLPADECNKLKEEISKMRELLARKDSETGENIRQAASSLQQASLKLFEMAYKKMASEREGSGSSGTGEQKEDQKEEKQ

`N#CC1=C(C#N)c2ccc(Sc3ccccc3)c3cccc(c23)C1=O` showed an IC50 [1] of 1.8 µM and an IC50 [2] of 7.7 µM.
Work on `N#CC1=C(C#N)c2ccc(NCc3ccccc3)c3cccc(c23)C1=O` yielded an IC50 [1] of 14.8 µM and an IC50 [2] of 18.5 µM.
In the case of `N#CC1=C(NCCC(N)=O)c2ccc(SC3CCCCC3)c3cccc(c23)C1=O`, the IC50 [1] is reported as 13.5 µM and the IC50 [2] is reported as 1 µM.
`N#CC1=C(NCC2CCCCC2)c2ccc(SC3CCCCC3)c3cccc(c23)C1=O` gave an IC50 [1] of 4.8 µM and an IC50 [2] of 8.4 µM.
Work on `N#CC1=C(C#N)c2ccc(NCCO)c3cccc(c23)C1=O` yielded an IC50 [1] greater than 20 µM and an IC50 [2] of 15.2 µM.
Molecule `N#CC1=C(C#N)c2ccc(Sc3ccc(Br)cc3)c3cccc(c23)C1=O` has an IC50 [1] of 0.7 µM and an IC50 [2] of 2.5 µM.
For `CCCCNC1=C(C#N)C(=O)c2cccc3c(SC4CCCCC4)ccc1c23`, the IC50 [1] was 16 µM and the IC50 [2] was 13.2 µM.
In the case of `N#CC1=C(NCc2ccccc2)c2ccc(SC3CCCCC3)c3cccc(c23)C1=O`, the IC50 [1] is reported as 5.2 µM and the IC50 [2] is reported as 10.5 µM.
`N#CC1=C(C#N)c2ccc(SC3CCCCC3)c3cccc(c23)C1=O` showed an IC50 [1] of 8.6 µM and an IC50 [2] of 1.7 µM.
With `CC(C)c1ccc(Sc2ccc3c4c(cccc24)C(=O)C(C#N)=C3C#N)cc1` the IC50 [1] was 2.8 µM and the IC50 [2] was 4.4 µM.
With `CC1(C)CCC(CN2CCN(c3ccc(C(=O)NS(=O)(=O)c4ccc(NCC5CCOCC5)c([N+](=O)[O-])c4)c(Oc4cnc5[nH]ccc5c4)c3)CC2)=C(c2ccc(Cl)cc2)C1` [VENETOCLAX] the IC50 [2] was greater than 20 µM.
`N#CC1=C(C#N)c2ccc(N3CCSCC3)c3cccc(c23)C1=O` showed an IC50 [1] of 0.8 µM and an IC50 [2] greater than 20 µM.
With `N#CC1=C(NCCN2CCOCC2)c2ccc(SC3CCCCC3)c3cccc(c23)C1=O` the Activity (BV-173 [3]) was “Dose-Dependent Effect”, the inhibition (BV-173 [4]) was “Active” and the Activity [5] was “Active”. The IC50 [1] was 18.7 µM, the inhibition (KCL-22 [6]) was “Active” and the inhibition (BV-173 [7]) was “Active”. The Activity (BV-173 [8]) was “Active”, the EC50 (KCL-22 [9]) was 2.6 µM and the inhibition (BV-173 [10]) was “Active”. The inhibition (BV-173 [11]) was “Active”, the Activity (BV-173 [12]) was “Active” and the Activity (BV-173 [13]) was “Active”. The inhibition (KCL-22 [14]) was “Active”, the inhibition (KCL-22 [15]) was “Active” and the inhibition (KCL-22 [16]) was “Active”. For the same molecule, the EC50 (BV-173 [17]) was 1.4 µM, the inhibition (BV-173 [18]) was “Active” and the EC50 (BaF3) was greater than 15 µM. For the same molecule, the Kd [19] was 0.96 µM, the Activity (BV-173 [20]) was “Active” and the inhibition (Homo sapiens) was “Active”. For the same molecule, the Activity [21] was “Active”, the EC50 (HEK293) was greater than 15 µM and the IC50 [2] was 0.45 µM. For the same molecule, the inhibition (BV-173 [22]) was “inactive”.
With `COc1ccc(Sc2ccc3c4c(cccc24)C(=O)C(C#N)=C3C#N)cc1` the IC50 [1] was 6.1 µM and the IC50 [2] was 4.5 µM.
For `N#CC1=C(NCCO)c2ccc(SC3CCCCC3)c3cccc(c23)C1=O`, the IC50 [1] was 9.6 µM and the IC50 [2] was 0.81 µM.
`N#CC1=C(C#N)c2ccc(SC3CCCC3)c3cccc(c23)C1=O` gave an IC50 [1] of 8.4 µM and an IC50 [2] of 3.2 µM.
`N#CC1=C(C#N)c2ccc(NC3CCCCC3)c3cccc(c23)C1=O` gave an IC50 [1] greater than 20 µM and an IC50 [2] greater than 20 µM.
